# Source: PubChem BioAssay
# Compounds with a hit are over-represented: about 3.7% of the library has one in this group of screens.
# KCNK3 inh: human KCNK3 channel inhibitors, primary screen, CHO cells, FluxOR thallium flux, B-score. Potassium channel subfamily K member 3 (Homo sapiens), O14649. FluxOR fluorescence; active compounds read low. B-score at 10 µM. hit rate 0.84% among 340,000;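 active means B-score under library mean minus 4 SD, starting fluorescence ratio at most library mean plus 5 SD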;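 further: more negative B-score means stronger inhibition of thallium flux through KCNK3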
# KCNQ1 inh: inhibitors of human KCNQ1 channel, primary screen, cell-based, thallium flux, high-throughput; B-score at 10 µM; Potassium voltage-gated channel subfamily KQT member 1 (Homo sapiens), P51787; hit rate 1.3% among 310,000; CHO-K1 KCNQ1, FluxOR thallium flux fluorescence; active compounds read high;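 active means compounds whose thallium flux B-score, printed positive for inhibition, exceeds three library SD while starting fluorescence stays within three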;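 further: channel opened by potassium depolarization with thallium stimulus after 20 min compound exposure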
# Kir21 inh: inhibitors of mouse Kir2.1 inward-rectifier potassium channel; B-score at 10 µM; hit rate 0.85% among 310,000; Inward rectifier potassium channel 2 (Mus musculus), P35561; AID 1672, 2009; HEK293-Kir2.1, FluxOR thallium flux fluorescence; active compounds read low;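 active means fluorescence ratio B-score at or below minus 3 SD of library scores, with starting-brightness B-score within 2 SD, cut at about -4.2 in these data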;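 further: channel flux triggered by added potassium and thallium sulfate stimulus; B-score of peak minus minimum fluorescence over baseline after thallium stimulus; more negative B-score means stronger Kir2.1 block with less thallium influx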
# KCNK9 block: KCNK9 potassium channel inhibitors, primary screen, HEK293 cells, thallium flux | Potassium channel subfamily K member 9 (Homo sapiens), Q9NPC2 | FluxOR thallium flux fluorescence; active compounds read low | B-score at 10 µM | hit rate 1.2% among 310,000 | AID 488922, 2010;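 active means ratio B-score over 3 SD below the library mean, with starting fluorescence within 5 SD of its mean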;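 further: negative B-score means less thallium flux so channel inhibition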
# KCNQ1 pot: potentiators or activators of KCNQ1 channel, primary screen, cell-based, thallium flux, high-throughput; Potassium voltage-gated channel subfamily KQT member 1 (Homo sapiens), P51787; CHO-K1 KCNQ1, thallium flux FluxOR fluorescence; active compounds read high; B-score at 10 µM; hit rate 0.35% among 310,000;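 active means fluorescence ratio B-score, a plate-corrected score, at least three library SD, with initial intensity B-score within 5 SD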
#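 Assay system: CHO-K1 cells stably expressing KCNQ1; Medium: assay buffer with matched DMSO; Also added: K+/Tl+ depolarizing stimulus; Dosing: single dose; Timing: dye 90 min, compound 20 min, room temperature; Measured by: kinetic FluxOR thallium fluorescence, 10-s 1-Hz baseline, 110-s post-stimulus read; Read-out: peak-minus-minimum fluorescence over initial fluorescence, negative-control normalized, B-scored.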
# hERG rescue: hERG rescue from dofetilide block, primary screen, cell-based, CHO-hERG, FluxOR thallium flux, dofetilide IC70; Voltage-gated inwardly rectifying potassium channel KCNH2 (Homo sapiens), Q12809; dofetilide IC70 present; activation (rescue from dofetilide block), less the hit threshold, % at 10 µM; hit rate 0.51% among 310,000;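 active means activation above the mean of controls blocked by dofetilide plus 5 SD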;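 further: thallium influx through hERG after potassium depolarization seen as dye fluorescence rise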
# An asterisk follows results filed as active; i = inactive; . = no result given.
SMILES,KCNK3 inh,KCNQ1 inh,Kir21 inh,KCNK9 block,KCNQ1 pot,hERG rescue
O=C(NC(=S)Nc1ccc(N2CCOCC2)c(Cl)c1)c1sc2ccccc2c1Cl,i,i,-0.61,i,21*,21*
Cc1ccc(S(=O)(=O)N2CCN(c3ncnc4sccc34)CC2)cc1C,i,.,.,.,.,.
CC(=O)C1=C(C)NC(SCC(=O)c2ccc(C)cc2)=C(C#N)C1c1ccco1 (configuration not stated),.,6*,1.6,i,i,-12
O=C1/C(=C\c2ccc(Br)o2)Cc2ccccc21,i,i,-0.61,-9.9*,i,-5
Cc1cc(C)n(CCOc2ccc(Cl)cc2Cl)n1,i,i,-1.3,i,i,9.2*
COc1ccc(S(=O)(=O)N2CCNCC2)cc1,i,i,0.54,i,i,6.5*
O=S(=O)(Nc1nc(-c2ccccc2)cs1)c1cc(Cl)ccc1Cl,i,6*,-0.31,i,i,-6
CN(C)S(=O)(=O)c1cccc(NC(=S)Nc2cc(Cl)cc(Cl)c2)c1,i,7*,-2.4,i,i,-24
CC1CCCN(C(=O)COC(=O)c2cccc(NS(=O)(=O)c3ccccc3)c2)C1 (configuration not stated),i,i,-0.46,i,i,-10
COc1ccc(C(=O)OCC(O)COC(=O)c2ccc(OC)cc2)cc1,i,i,-0.54,i,i,-7
Cc1cc(C)c(S(C)(=O)=O)c(S(=O)(=O)c2ccc(Cl)cc2)n1,i,i,0.17,i,i,-6
Oc1c(Cl)cc(Cl)cc1Sc1cc(Cl)cc(Cl)c1O,.,i,0.96,i,105*,43*
CCc1cc(C(=O)N2CCCC(CNC(=O)c3ccc(-c4ccccc4)cc3)C2)no1 (configuration not stated),i,i,0.19,i,i,-7
COc1ccccc1C(CNC(=O)C(C)Oc1ccc(Br)cc1)N1CCCC1 (configuration not stated),i,i,-5.8*,i,i,-8
CC[C@@](C)(NS(=O)(=O)OCC(Cl)(Cl)Cl)c1ccccc1,i,i,-5.1*,i,i,-8
CC(C)Nc1ccc(Nc2ccnc3cc4ccccc4cc23)cc1,i,9*,-6.4*,i,i,-33
O=C(Oc1ccc(Br)cc1C(=S)N1CCCC1)c1ccccc1Cl,i,i,-0.98,-8*,i,-5
NC(N)=N/N=C/c1ccc(Cl)c(Cl)c1,i,i,-5*,i,i,-4
C/C=C/c1ccc(OCC(O)CN(C)Cc2ccc(SC)cc2)c(OC)c1 (configuration not stated),i,i,-11*,i,i,-20
CC(=O)c1sc(N/N=C\c2ccccc2O)nc1C,i,i,0.14,i,i,-12
Cc1onc(-c2ccccc2)c1C(=O)NC(=S)Nc1sc2c(c1C#N)CCCC2,i,i,0.97,i,8*,16*
COC(=O)c1sc(NC(=O)c2ccc3c(c2)OCO3)c(C#N)c1C,i,.,.,.,.,.
C[C@H](CO)N1C[C@H](C)[C@@H](CN(C)C(=O)NC2CCCCC2)Oc2c(NS(=O)(=O)c3ccc(F)cc3)cccc2C1=O,i,.,.,.,.,.
COc1ccc2nc(NC(=S)NC(=O)c3ccco3)sc2c1,i,i,-0.16,i,25*,31*
C=CCOC(=O)C1=C[C@H](c2csc3ccccc23)C[C@H](OCc2ccc(CO)cc2)O1,i,6*,-1.3,i,i,-20
SMILES,KCNK3 inh,KCNQ1 inh,Kir21 inh,KCNK9 block,KCNQ1 pot,hERG rescue
CN1C(=O)NC(c2ccccc2[N+](=O)[O-])C2=C1CC(C)(C)CC2=O (configuration not stated),i,i,0.93,i,i,-6
O/N=C/c1cc(Cl)ccc1OCc1cccc2ccccc12,.,7*,-0.97,-11*,i,-10
COC(=O)Cc1csc(Nc2ccccc2)n1,i,i,0.01,i,i,-3
CC1CCN(CCOCCOc2ccc(Br)cc2Cl)CC1,i,i,-7.6*,i,i,-16
COc1ccc(C(=O)/C(C#N)=N/Nc2ccc([N+](=O)[O-])cc2)cc1,i,6*,4.3,i,i,-10
CC(C)(C)OC(=O)N1CCC[C@H]1c1nnc(SCc2cccc(Cl)c2)o1,i,i,-8.6*,i,i,-5
O=C(NC(Cc1ccccc1)c1ccc2c(c1)OCCCO2)c1ccccc1F (configuration not stated),i,i,0.58,i,i,-9
O=C(Nc1nc2ccccc2[nH]1)c1ccccc1[N+](=O)[O-],i,i,-0.43,i,i,-6
CC(=O)c1ccc(NC(=O)CN2CCC(NC(=O)C3CCCCC3)CC2)cc1,i,i,-0.9,i,i,6.1*
CCOC(=O)C1CCN(S(=O)(=O)c2ccc(C)cc2)CC1,i,i,-0.05,i,i,-4
CN1CCN(C2=Cc3ccccc3Sc3cc(F)ccc32)CC1,i,i,-8.4*,i,i,-23
O=c1c(Cc2ccc(F)cc2)c(O)ccn1Cc1cccc(Cl)c1,i,i,-0.26,i,i,-7
CCOc1cc(C)c(C(C)C)cc1S(=O)(=O)N1CC(C)OC(C)C1 (configuration not stated),i,i,-1.3,i,i,-8
CC(C)NC(=O)Nc1n[nH]c(Nc2ccc(Cl)cc2)n1,i,i,-0.94,i,i,5.3*
Cc1cc2ccccn2c1C(=S)NC(=O)c1ccccc1,i,i,1.3,i,26*,34*
COc1ccccc1C(CCNCc1ccc(N(C)C)cc1)c1ccc(OC(C)C)cc1 (configuration not stated),i,10*,-4.4*,i,i,-27
O=C(Nc1ccc(Cl)cn1)C1CCCN(c2ncnc3c2nc2n3CCCCC2)C1 (configuration not stated),i,i,0.2,i,i,-15
CCCOc1ccc(C(=O)NNC(=S)NC(=O)c2cccs2)cc1,i,i,-0.39,i,38*,8.8*
O=C(/C=C/c1cccc(Cl)c1)N1CCC(Cc2ccccc2)CC1,i,8*,-0.15,i,i,-9
